Changes are numbered by the printed parent chain. Active and inactive are the calls of the source.

One experiment has as its target T1, Lysosomal acid glucosylceramidase (Homo sapiens) (UniProt P04062).
T1 sequence (whole entry): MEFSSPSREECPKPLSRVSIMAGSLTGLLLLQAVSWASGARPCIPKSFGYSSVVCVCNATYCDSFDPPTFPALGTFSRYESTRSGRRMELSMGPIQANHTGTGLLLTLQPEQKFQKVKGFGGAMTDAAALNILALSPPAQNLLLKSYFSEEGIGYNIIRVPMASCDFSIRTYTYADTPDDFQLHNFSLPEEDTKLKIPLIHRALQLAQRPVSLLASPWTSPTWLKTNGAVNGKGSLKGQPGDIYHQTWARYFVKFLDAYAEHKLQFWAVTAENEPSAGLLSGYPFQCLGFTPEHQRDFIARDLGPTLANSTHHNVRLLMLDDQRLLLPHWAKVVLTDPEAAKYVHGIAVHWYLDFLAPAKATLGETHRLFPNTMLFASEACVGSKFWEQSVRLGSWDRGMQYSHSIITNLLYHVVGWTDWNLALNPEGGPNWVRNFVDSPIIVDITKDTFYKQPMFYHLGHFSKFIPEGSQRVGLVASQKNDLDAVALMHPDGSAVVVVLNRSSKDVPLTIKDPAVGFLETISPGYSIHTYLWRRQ
By ΔTm is commonly meant the shift of the melting midpoint relative to a reference. In the case of `O=S(=O)(c1ccc2ccccc2c1)N1CCN(c2nc(-c3cccs3)nc3ccccc23)CC1`, the ΔTm stood at 4.35 °C.

Consider `Cc1ccc(S(=O)(=O)N2CCN(c3nc(-c4cccs4)nc4ccccc34)CC2)cc1`, for which the ΔTm worked out at 0.84 °C.

Turning to `OC[C@H]1CNC[C@@H](O)[C@@H]1O`, the ΔTm is 5.5 °C.

In a further experiment the test system is T2, Lysosomal acid glucosylceramidase (Homo sapiens), P04062 [N409S].
T2 sequence (whole entry): T1 sequence (whole entry) with N409S
The experiment can be described thus: Increase of GCase N370S mutant trafficking to lysosomes in human fibroblast cells assessed as colocalization of Gcase with Lamp2 at 10 uM after 5 days by immunofluorescence method. It counts as cell-based. The procedure, abridged: (§1)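 Primary dermal fibroblasts from N370S/N370S Gaucher patients and a control, in chamber slides. Compounds given for five days, range 1 nM to 25 μM. Cells fixed in 3% paraformaldehyde and permeabilized with 0.1% Triton-X. Stained with rabbit anti-GCase R386 (1:500) and mouse anti-LAMP1 or LAMP-2 (1:100), then Alexa-conjugated secondaries and DAPI. Imaged by confocal microscopy for GC/LAMP2 colocalization.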
`O=S(=O)(c1ccc2ccccc2c1)N1CCN(c2nc(-c3cccs3)nc3ccccc23)CC1`: the result was Active.

Turning to `OC[C@H]1CNC[C@@H](O)[C@@H]1O`, the outcome was Active.

Another experiment addresses T1, Lysosomal acid glucosylceramidase (Homo sapiens). This is another data set of the same source.
Regarding `O=S(=O)(c1ccc2ccccc2c1)N1CCN(c2nc(-c3cccs3)nc3ccccc23)CC1`, the ΔTm worked out at 1.6 °C.

In the case of `Cc1ccc(S(=O)(=O)N2CCN(c3nc(-c4cccs4)nc4ccccc34)CC2)cc1`, the ΔTm was -1.4 °C.

Another experiment has the same target. As to the kind of experiment: Binding affinity to recombinant Gcase assessed as change in melting temperature at 300 uM by fluorescence thermal shift technique. The procedure, abridged:
(§2)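 Differential scanning fluorometry on recombinant wild-type GC at 2 μM final with SYPRO Orange, in 150 mM phosphate/citrate pH 4.8. 12-point DMSO dilution series, final 0.1–600 μM, 2% DMSO final; DMSO-only control. Heated 20 to 95 °C at 0.1 °C/s. Fluorescence read at 490 nm excitation, 575 nm emission. Tm derived from melt curves; shift is relative to the protein-only control.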
`O=S(=O)(c1ccc2ccccc2c1)N1CCN(c2nc(-c3cccs3)nc3ccccc23)CC1`: the ΔTm was 19.8 °C.

With `OC[C@H]1CNC[C@@H](O)[C@@H]1O`, the ΔTm is 8.98 °C.

System in a further experiment: not listed separately
As to the kind of experiment: Inhibition of alpha-galactosidase.
For the compound `O=S(=O)(c1ccc(C(F)(F)F)cc1)N1CCN(c2nc(-c3cccs3)nc3cc(Cl)ccc23)CC1`, the outcome was inactive.

Turning to `O=S(=O)(c1ccc(F)cc1)N1CCN(c2nc(-c3ccc(F)cc3)nc3cc(Cl)ccc23)CC1`, the outcome was inactive.

`O=S(=O)(c1ccccc1)N1CCN(c2nccc(-c3cccs3)n2)CC1`: the outcome was inactive.

On to `CN1CCN(c2nc(-c3cccs3)nc3ccccc23)CC1`, for which the result was inactive.

On to `O=S(=O)(c1ccc(Cl)cc1)N1CCN(c2nc(-c3ccc(Cl)cc3)nc3ccccc23)CC1`, for which the outcome was inactive.

As to `Cc1ccc(-c2nc(N3CCN(S(=O)(=O)c4ccc(F)cc4)CC3)c3ccc(Cl)cc3n2)cc1`, the result was inactive.

Regarding `Cc1ccc(S(=O)(=O)N2CCN(c3nc(-c4cccs4)cc4ccccc34)CC2)cc1`, the outcome was inactive.

Turning to `O=S(=O)(c1ccc(F)cc1)N1CCN(c2nc(-c3cccc(Br)c3)nc3ccccc23)CC1`, the result was inactive.

For `Cc1ccc(S(=O)(=O)N2CCN(c3nc(-c4cccs4)nc4c3ncn4COC(=O)C(C)(C)C)CC2)cc1`, the outcome was inactive.

Turning to `Cc1ccc(S(=O)(=O)N2CCN(c3nc(C#N)nc4ccccc34)CC2)cc1`, the result was inactive.

Turning to `O=S(=O)(c1ccc2ccccc2c1)N1CCN(c2nc(-c3cccs3)nc3ccccc23)CC1`, the result was inactive.

With `Cc1ccc(S(=O)(=O)N2CCN(c3nc(-c4cccs4)nc4ccccc34)CC2)cc1`, the outcome was inactive.

For the compound `OC[C@H]1CNC[C@@H](O)[C@@H]1O`, the result was inactive.

In a further experiment the target is T1, Lysosomal acid glucosylceramidase (Homo sapiens). As to the kind of experiment: Increase of GCase trafficking to lysosomes in human fibroblast cells assessed as colocalization of Gcase with Lamp2 at 10 uM after 5 days by immunofluorescence method. The format is cell-based. The procedure, abridged:
as §1
For the compound `O=S(=O)(c1ccc2ccccc2c1)N1CCN(c2nc(-c3cccs3)nc3ccccc23)CC1`, the outcome was Active.

With `OC[C@H]1CNC[C@@H](O)[C@@H]1O`, the outcome was Active.

The target is the same in the next experiment. The experiment can be described thus: Binding affinity to recombinant Gcase assessed as change in melting temperature at 500 uM by fluorescence thermal shift technique. The gist of the method:
as §2
For the compound `OC[C@H]1CNC[C@@H](O)[C@@H]1O`, the ΔTm is 8.75 °C.

For a further experiment the target is unchanged. The source holds these as a separate data set.
Turning to `O=S(=O)(c1ccc2ccccc2c1)N1CCN(c2nc(-c3cccs3)nc3ccccc23)CC1`, the ΔTm was -1.33 °C.

For the compound `Cc1ccc(S(=O)(=O)N2CCN(c3nc(-c4cccs4)nc4ccccc34)CC2)cc1`, the ΔTm was found to be 0.03 °C.

As for `OC[C@H]1CNC[C@@H](O)[C@@H]1O`, the ΔTm came out at 0.4 °C.

A further experiment shares this target. As to the kind of experiment: Binding affinity to recombinant Gcase assessed as change in melting temperature at 400 uM by fluorescence thermal shift technique. The gist of the method: as §2
As to `O=S(=O)(c1ccc2ccccc2c1)N1CCN(c2nc(-c3cccs3)nc3ccccc23)CC1`, the ΔTm was determined as 19.9 °C.

Turning to `OC[C@H]1CNC[C@@H](O)[C@@H]1O`, the ΔTm stood at 9.56 °C.

Another experiment has the same target. This is another data set of the same source.
Turning to `O=S(=O)(c1ccc2ccccc2c1)N1CCN(c2nc(-c3cccs3)nc3ccccc23)CC1`, the ΔTm came out at 17.3 °C.

In the case of `Cc1ccc(S(=O)(=O)N2CCN(c3nc(-c4cccs4)nc4ccccc34)CC2)cc1`, the ΔTm was 11 °C.

Regarding `OC[C@H]1CNC[C@@H](O)[C@@H]1O`, the ΔTm turned out to be 8.25 °C.

A further experiment has the same target. This is another data set of the same source.
Take `O=S(=O)(c1ccc2ccccc2c1)N1CCN(c2nc(-c3cccs3)nc3ccccc23)CC1`: the thermal shift (ΔTm) worked out at 14.5 °C.

On to `Cc1ccc(S(=O)(=O)N2CCN(c3nc(-c4cccs4)nc4ccccc34)CC2)cc1`, for which the ΔTm was found to be 9.89 °C.

Turning to `OC[C@H]1CNC[C@@H](O)[C@@H]1O`, the thermal shift (ΔTm) was 7.94 °C.

The next experiment shares this target. The source holds these as a separate data set.
In the case of `O=S(=O)(c1ccc2ccccc2c1)N1CCN(c2nc(-c3cccs3)nc3ccccc23)CC1`, the ΔTm was -0.19 °C.

Regarding `Cc1ccc(S(=O)(=O)N2CCN(c3nc(-c4cccs4)nc4ccccc34)CC2)cc1`, the ΔTm is -0.09 °C.

Take `OC[C@H]1CNC[C@@H](O)[C@@H]1O`: the ΔTm came out at 1.16 °C.

System in the next experiment: not listed separately
The experiment can be described thus: Inhibition of alpha-glucosidase.
With `O=S(=O)(c1ccc(C(F)(F)F)cc1)N1CCN(c2nc(-c3cccs3)nc3cc(Cl)ccc23)CC1`, the result was inactive.

In the case of `O=S(=O)(c1ccc(F)cc1)N1CCN(c2nc(-c3ccc(F)cc3)nc3cc(Cl)ccc23)CC1`, the outcome was inactive.

Take `O=S(=O)(c1ccccc1)N1CCN(c2nccc(-c3cccs3)n2)CC1`: the outcome was inactive.

In the case of `CN1CCN(c2nc(-c3cccs3)nc3ccccc23)CC1`, the result was inactive.

`O=S(=O)(c1ccc(Cl)cc1)N1CCN(c2nc(-c3ccc(Cl)cc3)nc3ccccc23)CC1`: the outcome was inactive.

On to `Cc1ccc(-c2nc(N3CCN(S(=O)(=O)c4ccc(F)cc4)CC3)c3ccc(Cl)cc3n2)cc1`, for which the result was inactive.

In the case of `Cc1ccc(S(=O)(=O)N2CCN(c3nc(-c4cccs4)cc4ccccc34)CC2)cc1`, the outcome was inactive.

`O=S(=O)(c1ccc(F)cc1)N1CCN(c2nc(-c3cccc(Br)c3)nc3ccccc23)CC1`: the outcome was inactive.

For `Cc1ccc(S(=O)(=O)N2CCN(c3nc(-c4cccs4)nc4c3ncn4COC(=O)C(C)(C)C)CC2)cc1`, the result was inactive.

With `Cc1ccc(S(=O)(=O)N2CCN(c3nc(C#N)nc4ccccc34)CC2)cc1`, the outcome was inactive.

On to `O=S(=O)(c1ccc2ccccc2c1)N1CCN(c2nc(-c3cccs3)nc3ccccc23)CC1`, for which the result was inactive.

Consider `Cc1ccc(S(=O)(=O)N2CCN(c3nc(-c4cccs4)nc4ccccc34)CC2)cc1`, for which the outcome was inactive.

On to `OC[C@H]1CNC[C@@H](O)[C@@H]1O`, for which the result was inactive.

For another experiment, the system named is T2, Lysosomal acid glucosylceramidase (Homo sapiens), P04062 [N409S]. As to the kind of experiment: Activity at recombinant Gcase N370S mutant in human spleen homogenates assessed as hydrolysis of 4-MU-beta-D-glucose at 50 uM. It counts as tissue-based. The procedure, abridged:
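Enzyme source: human spleen homogenate, 27 μg/well, in 50 mM citric acid/K2PO4 buffer pH 5 with 0.01% Tween20. Compound pin-transferred and preincubated 5 min at room temperature. Substrate 4MU-β-glc at 1 mM final, 45 min at 37 °C. Stopped with 1 M NaOH/1 M glycine pH 10. Fluorescence read at 365 nm excitation, 440 nm emission.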
Consider `O=S(=O)(c1ccc(C(F)(F)F)cc1)N1CCN(c2nc(-c3cccs3)nc3cc(Cl)ccc23)CC1`, for which the outcome was inactive.

Take `O=S(=O)(c1ccc(F)cc1)N1CCN(c2nc(-c3ccc(F)cc3)nc3cc(Cl)ccc23)CC1`: the outcome was inactive.

In the case of `O=S(=O)(c1ccccc1)N1CCN(c2nccc(-c3cccs3)n2)CC1`, the outcome was inactive.

For `CN1CCN(c2nc(-c3cccs3)nc3ccccc23)CC1`, the outcome was inactive.

Consider `O=S(=O)(c1ccc(Cl)cc1)N1CCN(c2nc(-c3ccc(Cl)cc3)nc3ccccc23)CC1`, for which the outcome was inactive.

For `Cc1ccc(-c2nc(N3CCN(S(=O)(=O)c4ccc(F)cc4)CC3)c3ccc(Cl)cc3n2)cc1`, the result was inactive.

Regarding `Cc1ccc(S(=O)(=O)N2CCN(c3nc(-c4cccs4)cc4ccccc34)CC2)cc1`, the outcome was inactive.

For the compound `O=S(=O)(c1ccc(F)cc1)N1CCN(c2nc(-c3cccc(Br)c3)nc3ccccc23)CC1`, the result was inactive.

As to `Cc1ccc(S(=O)(=O)N2CCN(c3nc(-c4cccs4)nc4c3ncn4COC(=O)C(C)(C)C)CC2)cc1`, the result was inactive.

Turning to `Cc1ccc(S(=O)(=O)N2CCN(c3nc(C#N)nc4ccccc34)CC2)cc1`, the outcome was inactive.

In a further experiment the target is T1, Lysosomal acid glucosylceramidase (Homo sapiens). The source holds these as a separate data set.
As to `O=S(=O)(c1ccc2ccccc2c1)N1CCN(c2nc(-c3cccs3)nc3ccccc23)CC1`, the ΔTm came to 10.8 °C.

For the compound `Cc1ccc(S(=O)(=O)N2CCN(c3nc(-c4cccs4)nc4ccccc34)CC2)cc1`, the ΔTm was found to be 5.18 °C.

For `OC[C@H]1CNC[C@@H](O)[C@@H]1O`, the ΔTm was found to be 6.72 °C.

(Values after ChEMBL document CHEMBL1671789, “Evaluation of quinazoline analogues as glucocerebrosidase inhibitors with chaperone activity” (J Med Chem, 2011).)
